The structures appear in SMILES notation.

This data set is described as follows: Toxicity liver stage against HepG2, at 10uM. Details: test concentration 10 uM, cell line HepG2-A16-CD81EGFP. It counts as cell-based. The following applies: human, HepG2-A16-CD81EGFP cells; read-out: INHIBITION
The gist of the method: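 Uninfected HepG2-A16-CD81EGFP cells, 3 × 10^3 per well, 1536-well, plated on prespotted compound at 10 μM final, parasite-free screening media added to match infected plates; puromycin 10 μM positive, DMSO 0.5% negative; run in parallel with 48 h PbLuc assay at 37 °C, 5% CO2; viability by CellTiter-Glo luminescence, normalized to controls.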
Regarding `Cc1cc2[nH]c(=O)c(=O)[nH]c2cc1S(=O)(=O)NC1CCC(C)CC1` (configuration not stated), the cytotoxicity at 10 µM is -10.5%.

For `CC(C)(C)c1c[nH]c([C@@H]2COCCN2C2CCC2)n1`, the cytotoxicity at 10 µM amounted to 5.99%.

On to `O=C(C1CCN(S(=O)(=O)N2CCCC2)CC1)N1CCC2(CC1)OCCO2`, for which the cytotoxicity at 10 µM is -17.9%.

Turning to `CCN1Cc2cc(F)ccc2N(C(C)=O)CCC1=O`, the cytotoxicity at 10 µM is -4.78%.

Take `C=Cc1ccc(CSc2nc3c(c(=O)[nH]2)CN(CCC)CC3)cc1`: the cytotoxicity at 10 µM is -4.68%.

Consider `CN1CCCN(C(=O)c2nnn(-c3ccc(C(F)(F)F)cc3)n2)CC1`, for which the cytotoxicity at 10 µM was -7.37%.

Turning to `CCc1nn2c(=N)c(C#N)n[nH]c2c1-c1ccc(OC)cc1`, the cytotoxicity at 10 µM was -3.73%.

For `CCc1noc(C2CCCCN2C(=O)c2cc(C)on2)n1` (configuration not stated), the cytotoxicity at 10 µM is 5.67%.

In the case of `COc1cc(NCc2cccnc2)c(-c2nn[nH]n2)cc1OC`, the cytotoxicity at 10 µM was found to be 7.88%.

For the compound `CS(=O)(=O)N[C@@H]1CN(Cc2ccccc2)C[C@H]1O`, the cytotoxicity at 10 µM was -2.92%.

Take `CC(=O)N1CCC(c2ncc(C(=O)Nc3ccccc3)c(C)n2)CC1`: the cytotoxicity at 10 µM amounted to 5.91%.

As to `Fc1ccccc1CN1CCC[C@@H](Cn2nnc(-c3cccs3)n2)C1`, the cytotoxicity at 10 µM was found to be 4.77%.

Turning to `CCC(=O)N1CCCCC1c1nc(N(C)C)ncc1-c1cc(C)no1` (configuration not stated), the cytotoxicity at 10 µM worked out at 5.69%.

As for `O=C(c1ccc(-n2cccn2)nc1)N1CCC(c2ccn[nH]2)C1` (configuration not stated), the cytotoxicity at 10 µM is -0.399%.

As to `CC(=O)N1CCN([C@@H]2CN(C(=O)c3ccccc3C)C[C@H]2O)CC1`, the cytotoxicity at 10 µM is -3.79%.

`CC(C)NC(=O)C1CCc2nnc(CNC(=O)c3ccc(Cl)cc3Cl)n21` (configuration not stated): the cytotoxicity at 10 µM was determined as 5.84%.

With `COc1c(CNCCc2c[nH]c3ccccc23)c(C(C)C)nn1C`, the cytotoxicity at 10 µM was 3.41%.

Regarding `Cc1ccccc1CCCN1CCS(=O)(=O)CC1C` (configuration not stated), the cytotoxicity at 10 µM was 1.57%.

Turning to `Cc1ccccc1C(C)NC(=O)CN1CCN(Cc2ccc(Br)s2)CC1` (configuration not stated), the cytotoxicity at 10 µM worked out at 22.9%.

Regarding `CCc1nnc(CS(=O)(=O)c2ccc(C)c(C)c2)n1C`, the cytotoxicity at 10 µM was determined as 0.617%.

On to `Cc1nnc(CN2CCCC2c2ccc3c(c2)OCCCO3)n1C` (configuration not stated), for which the cytotoxicity at 10 µM was found to be 4.86%.

As to `CN(CCCOc1ccc(F)cc1)S(=O)(=O)c1cnn(C)c1`, the cytotoxicity at 10 µM is -0.336%.

As for `Cc1cc(C(=O)NCC2CCCC2)c(C)n1-c1cccnc1`, the cytotoxicity at 10 µM was determined as 5.69%.

As to `CC(NCc1ccc(OCC(N)=O)cc1)c1ccc2c(c1)CCCC2` (configuration not stated), the cytotoxicity at 10 µM is -0.699%.

Consider `CNC(=O)CCNC(=O)c1cc(Br)c2c(c1)OCCO2`, for which the cytotoxicity at 10 µM came to 3.82%.

Take `CSCC(CCO)Nc1cccc(C(F)(F)F)n1` (configuration not stated): the cytotoxicity at 10 µM amounted to 0.515%.

In the case of `Cc1[nH]ncc1CCCNC(=O)Nc1ccc(S(C)(=O)=O)nc1`, the cytotoxicity at 10 µM was -3.71%.

On to `COc1ccc(NC(=O)COc2nn(C)c3nc(C)cc(C)c23)cn1`, for which the cytotoxicity at 10 µM was -4.36%.

In the case of `Cc1nc(C)n(CC2CCCN2Cc2coc(-c3cccs3)n2)n1` (configuration not stated), the cytotoxicity at 10 µM is -9.61%.

On to `Cc1cnc(C(NC(=O)NCC2(CO)CC2)C2CC2)s1` (configuration not stated), for which the cytotoxicity at 10 µM came out at 1.8%.

For `CCN1CCCC1CN(CCN(C)C)S(=O)(=O)c1ccccc1C#N` (configuration not stated), the cytotoxicity at 10 µM was -8.58%.

As to `O=C(NCCc1ccccc1Cl)NCC1(O)CCSC1` (configuration not stated), the cytotoxicity at 10 µM was -6.17%.

As to `COc1ccnc(N2CCN(C(C)c3nc(C)no3)CC2)n1` (configuration not stated), the cytotoxicity at 10 µM was -1.33%.

For the compound `CC(C)(C)OC(=O)N1CCC[C@H](NCC2=CCCOC2)C1`, the cytotoxicity at 10 µM was -6.93%.

Take `Cc1nn(C)c(C)c1OCC(=O)N1CCCC1`: the cytotoxicity at 10 µM is -10.9%.

As to `COCCn1cc(NC(=O)NCC2CCN(c3ccccc3)C2)cn1` (configuration not stated), the cytotoxicity at 10 µM is 2.21%.

For `Cc1ccc(N2CCCN(C(=O)c3n[nH]c4c3CCC4)CC2)nn1`, the cytotoxicity at 10 µM turned out to be 3.81%.

Take `c1ccc(CCN2CC(n3cccn3)C2)nc1`: the cytotoxicity at 10 µM is -0.2%.

`COc1cc(C)c(CNC(C)c2nc(C)cs2)cc1OC` (configuration not stated): the cytotoxicity at 10 µM stood at 2.58%.

With `CN(C)C1CCN(C(=O)NCc2ccc(Cn3cncn3)cc2)CC1`, the cytotoxicity at 10 µM was -3.6%.

For the compound `NS(=O)(=O)N1CCc2ccc(NC(=O)Cc3ccc(F)cc3)cc21`, the cytotoxicity at 10 µM was -9.06%.

On to `O=C(c1ccoc1)N1Cc2cnn(CC3CC3)c2C(COCC2CC2)C1` (configuration not stated), for which the cytotoxicity at 10 µM was -6.98%.

For the compound `CS(=O)(=O)NC[C@]12COC[C@H]1CN(C(=O)C1CC=CC1)C2`, the cytotoxicity at 10 µM was -105%.

For `O=C(c1cccs1)N1CCC2(CC1)CN(c1ccsc1)C(=O)CO2`, the cytotoxicity at 10 µM is -70.5%.

With `CCOc1ccc(Cl)cc1C(C(=O)O)N1CCOCC1` (configuration not stated), the cytotoxicity at 10 µM is -0.924%.

For the compound `Cc1cccc2[nH]c(COCC(=O)N3CCCn4cncc4C3)nc12`, the cytotoxicity at 10 µM came out at 2.03%.

For `CCCn1ncc(CN(Cc2cccnc2)Cc2ccsc2)c1C`, the cytotoxicity at 10 µM was 13.1%.

Take `CC(C)(C)c1ccc(-n2ncc3c2CCCC3N)cc1` (configuration not stated): the cytotoxicity at 10 µM was -0.711%.

In the case of `CCC(NC(=O)CCNC(=O)c1ccccc1F)c1cc(C)ccn1` (configuration not stated), the cytotoxicity at 10 µM is -11.4%.

Regarding `CCCn1ccnc1CN1CCC(Oc2ccc(Cl)cc2)(C(=O)O)CC1`, the cytotoxicity at 10 µM stood at 3.47%.

On to `Cc1cncc(NC(=O)c2ccc(CN3CCCC(C(N)=O)C3)cc2)c1` (configuration not stated), for which the cytotoxicity at 10 µM is 0.86%.

On to `CCc1nnc(N2CCN(CCc3ccccc3)C(=O)C2)o1`, for which the cytotoxicity at 10 µM was -1.01%.

In the case of `COc1cc(F)c(C(=O)NCc2cc(C)on2)c(F)c1`, the cytotoxicity at 10 µM is -0.376%.

Consider `Nc1nc2c(c(NCC(c3cccnc3)N3CCOCC3)n1)CCNC2` (configuration not stated), for which the cytotoxicity at 10 µM came to 9.03%.

For the compound `Cc1cc(CC(C)NC2CCSCC2)[nH]n1` (configuration not stated), the cytotoxicity at 10 µM was 1.08%.

As for `CCCn1ncc(C(=O)N(C)Cc2n[nH]c3c2CCC3)c1C`, the cytotoxicity at 10 µM came out at 0.213%.

Regarding `CCc1cc(C(=O)N2CCCn3nc(CCC(=O)O)cc3C2)cs1`, the cytotoxicity at 10 µM was -3.32%.

As to `Cc1cc(F)ccc1OC1(C(=O)O)CCN(Cc2c[nH]cn2)CC1`, the cytotoxicity at 10 µM was 1.18%.

For the compound `Cc1ccc(S(=O)(=O)N2C[C@H](C3CC3)[C@@H](N)C2)cc1F`, the cytotoxicity at 10 µM was -3.25%.

On to `CCOc1ccc(-c2ccnc(C3CC3)n2)cc1C(=O)O`, for which the cytotoxicity at 10 µM was -0.173%.

In the case of `Cn1ncc2c(N3CC(N4CCCCC4)C3)nc(-c3ccncc3)nc21`, the cytotoxicity at 10 µM came out at 5.18%.

Take `COc1ccc(C(C(=O)O)N(C)CCN2CCOCC2)c(C)c1` (configuration not stated): the cytotoxicity at 10 µM was found to be 2.66%.

`Cc1noc(CN(C)CC2(O)CCCN(CCC3CCCCC3)C2=O)n1` (configuration not stated): the cytotoxicity at 10 µM is -3.73%.

As for `CN(C)C(=O)c1cccnc1-c1ccc2c(c1)OCO2`, the cytotoxicity at 10 µM is 1.58%.

In the case of `CN(Cc1ccccc1)c1ncccc1CNC1CCC1`, the cytotoxicity at 10 µM was 13.5%.

In the case of `O=C(NCCc1ccncc1)c1cccc(S(=O)(=O)NC2CCOC2)c1` (configuration not stated), the cytotoxicity at 10 µM was found to be 4.93%.

For the compound `CSCCC(=O)N1C[C@@H](C)[C@](O)(C(C)C)C1`, the cytotoxicity at 10 µM came out at 0.68%.

Regarding `CC(C)(C)c1oc(C(N)=O)cc1CN1CCOC(C(F)(F)F)C1` (configuration not stated), the cytotoxicity at 10 µM is -4.81%.

With `O=C1N(CCO)CCCC12CCN(Cc1noc(C3CCCC3)n1)C2` (configuration not stated), the cytotoxicity at 10 µM is -0.973%.

As for `COc1cccc(S(=O)(=O)N2CCCCC2CCN2CCOCC2)c1` (configuration not stated), the cytotoxicity at 10 µM is -5.31%.

Turning to `CCC(Nc1nccc(C2CCCC2)n1)c1ccccn1` (configuration not stated), the cytotoxicity at 10 µM is -126%.

Turning to `CN(Cc1cc[nH]n1)C(=O)c1ccc2c(c1)nc(N1CC[C@H](O)C1)n2C`, the cytotoxicity at 10 µM worked out at 4.43%.

As for `COc1ccc2c(c1)C(C(=O)N(C)CCCc1nccn1C)CC(=O)N2` (configuration not stated), the cytotoxicity at 10 µM is -56%.

On to `Cc1ccc(-c2ccc(Cl)nn2)cc1S(N)(=O)=O`, for which the cytotoxicity at 10 µM is -12.3%.

`COc1cccc(OC)c1OCCn1c(C)c(C)oc1=O`: the cytotoxicity at 10 µM was found to be 9.61%.

Turning to `O=C(c1ccc(F)cc1F)N1C[C@@H](O)[C@H](N2CCOCC2)C1`, the cytotoxicity at 10 µM was -1.37%.

On to `O=C1NCCN1C1CCN(CCOc2ccccc2Cl)CC1`, for which the cytotoxicity at 10 µM is -6.69%.

`CCC(C)NC(=O)CCNC(=O)Nc1ccc(-n2cncn2)c(F)c1` (configuration not stated): the cytotoxicity at 10 µM was -0.22%.

Consider `CC(C)(O)CN1CCN(C(=O)COCc2ccccc2Cl)CC1`, for which the cytotoxicity at 10 µM is -4.72%.

As for `CC(C)c1nc(C2CCCN2Cc2ccccc2C#N)no1` (configuration not stated), the cytotoxicity at 10 µM is -7.62%.

Turning to `O=C(CS(=O)(=O)CC1CCCCC1)NC1CCCCNC1=O` (configuration not stated), the cytotoxicity at 10 µM was -10.6%.

Take `Cc1ccc(C(=O)NS(=O)(=O)c2cccc3cnccc23)c(=O)[nH]1`: the cytotoxicity at 10 µM was -8.16%.

`Cc1oc(C)c(C(=O)NCc2ccccn2)c1C`: the cytotoxicity at 10 µM was -0.729%.

As for `Cc1nnc2n1CCN(C(=O)c1cc(Cl)c[nH]1)C2`, the cytotoxicity at 10 µM is -5.87%.

As for `CCc1nnc2n1CCN(C(=O)Cc1csc(-c3ccco3)n1)C2`, the cytotoxicity at 10 µM is -8.7%.

For the compound `CCc1nnc2n1CCN(C(=O)c1ccc(C(F)(F)F)nc1C)C2`, the cytotoxicity at 10 µM is -7.28%.

For the compound `CCc1[nH]ncc1C(=O)N1CCCC(n2cccn2)C1` (configuration not stated), the cytotoxicity at 10 µM was found to be 4.62%.

As for `Cc1cnn(CC2CCCN2C(=O)c2cc(Cl)ccc2F)c1` (configuration not stated), the cytotoxicity at 10 µM is -5.82%.

As for `c1cnn(CC2CN(CC3CCCC3)CCO2)c1` (configuration not stated), the cytotoxicity at 10 µM was -2.55%.

Turning to `CC(C)COC(C)C(=O)NCc1cc(F)cc(F)c1` (configuration not stated), the cytotoxicity at 10 µM was determined as 3.37%.

For `COCC1COCCC12CCN(Cc1nccs1)CC2` (configuration not stated), the cytotoxicity at 10 µM was 2.31%.

As for `Cc1occc1C(=O)N1CCC[C@]2(C[C@@H](OCc3ccccn3)CO2)C1`, the cytotoxicity at 10 µM is -72.4%.

As to `Cc1noc(C)c1CN1CCN(Cc2cccnc2)c2ncccc2C1`, the cytotoxicity at 10 µM is -67.1%.

Take `c1ccc(CN2CC[C@@H]3O[C@@H](COCC4CCOCC4)CC[C@@H]32)nc1`: the cytotoxicity at 10 µM is -1.98%.

Turning to `Cc1nc(CN2CCO[C@@H]3CN(Cc4ccsc4)C[C@@H]3C2)cs1`, the cytotoxicity at 10 µM came to 2.99%.

For the compound `O=C(C1CCOCC1)N1C[C@@H]2CN(Cc3ccsc3)CCO[C@@H]2C1`, the cytotoxicity at 10 µM is -77.5%.

Turning to `COCCN1CCc2ncnc(NC(C)C)c2CC1`, the cytotoxicity at 10 µM came out at 2.13%.

The values above are taken from ChEMBL document CHEMBL4513216, “Probing the Open Global Health Chemical Diversity Library for Multistage-Active Starting Points for Next-Generation Antimalarials” (ACS Infect Dis, 2020).
